Source: BindingDB's records for doi:10.1021/jm001079l (Umr 8525 Cnrs - Universit&#233, 2001)

These molecules were tested against Trypanothione reductase (Trypanosoma cruzi, UniProt P28593) (assay: Inhibitory activity against Trypanosoma cruzi trypanothione disulfide reductase, assay in presence of 57 uM T(S)2.).
Sequence of Trypanothione reductase (P28593 whole entry): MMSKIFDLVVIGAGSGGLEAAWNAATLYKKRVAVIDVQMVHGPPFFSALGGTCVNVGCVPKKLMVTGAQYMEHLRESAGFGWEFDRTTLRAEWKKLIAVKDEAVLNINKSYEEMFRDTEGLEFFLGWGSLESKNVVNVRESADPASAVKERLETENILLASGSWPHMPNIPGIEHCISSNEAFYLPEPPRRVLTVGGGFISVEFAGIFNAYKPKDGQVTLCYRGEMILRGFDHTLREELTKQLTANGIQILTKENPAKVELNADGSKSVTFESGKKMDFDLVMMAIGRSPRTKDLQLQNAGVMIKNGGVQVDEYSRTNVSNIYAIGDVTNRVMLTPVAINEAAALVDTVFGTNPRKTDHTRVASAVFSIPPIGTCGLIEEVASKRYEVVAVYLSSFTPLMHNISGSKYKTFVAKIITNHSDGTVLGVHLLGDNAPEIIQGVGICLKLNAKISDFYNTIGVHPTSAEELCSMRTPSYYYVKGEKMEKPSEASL
Outline: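 Assay contained 250 µM NADPH, 57 µM T(S)₂, inhibitor at 0.3–50 µM and 1% DMSO final. Started with enzyme; NADPH loss followed at 340 nm. IC50 in duplicate.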
`Cc1c(N=CCCNCCCCNCCCN)c(O)c2c(O)cccc2c1O` was tested, and the IC50 was 28 µM. In the case of `Cc1c(N=CCCCN)c(O)c2ccccc2c1O` [2-(4-Amino-butylamino)-3-methyl-[1,4]naphthoquinone], the IC50 is reported as > 57 µM. With `Cc1c(N=CCCN2CCN(C)CC2)c(O)c2ccccc2c1O` [2-Methyl-3-[3-(4-methyl-piperazin-1-yl)-propylamino]-[1,4]naphthoquinone] the IC50 was > 57 µM. For `Cc1c(N=CCCC=Nc2c(C)c(O)c3ccccc3c2O)c(O)c2ccccc2c1O` [2-methyl-3-[4-(3-methyl-1,4-dioxo-1,4-dihydro-2-naphthalenylamino)butylamino]-1,4-dihydro-1,4-naphthalenedione], the IC50 was > 57 µM. With `Cc1c(N=CCCNCCCCNCCCN)c(O)c2ccccc2c1O` [2-{3-[4-(3-Amino-propylamino)-butylamino]-propylamino}-3-methyl-[1,4]naphthoquinone] the IC50 was 28 µM. For `Cc1c(N=CCCCN)c(O)c2c(O)cccc2c1O` [3-(4-Amino-butylamino)-5-hydroxy-2-methyl-[1,4]naphthoquinone], the IC50 was > 57 µM. `Cc1c(C=CC(=O)NCCCCNCCCNC(=O)C=Cc2c(C)c(O)c3cccc(O)c3c2O)c(O)c2c(O)cccc2c1O` [3-(8-Hydroxy-3-methyl-1,4-dioxo-1,4-dihydro-naphthalen-2-yl)-N-(4-{3-[3-(8-hydroxy-3-methyl-1,4-dioxo-1,4-dihydro-naphthalen-2-yl)-propionylamino]-propylamino}-butyl)-propionamide] was tested, and the IC50 was 2.9 µM. `Cc1c(C=CC(=O)O)c(O)c2c(O)cccc2c1O` [3-(8-Hydroxy-3-methyl-1,4-dioxo-1,4-dihydro-naphthalen-2-yl)-propionic acid] was tested, and the IC50 was > 50 µM. In the case of `CN1CCN(CCCNC(=O)C=Cc2c(CCC(=O)NCCCN3CCN(C)CC3)c(O)c3cccc(O)c3c2O)CC1` [3-(8-Hydroxy-3-{2-[3-(4-methyl-piperazin-1-yl)-propylcarbamoyl]-ethyl}-1,4-dioxo-1,4-dihydro-naphthalen-2-yl)-N-[3-(4-methyl-piperazin-1-yl)-propyl]-propionamide], the IC50 is reported as > 50 µM. `Cc1c(C=CCC(=O)NCCCNCCCNC(=O)CC=Cc2c(C)c(O)c3ccccc3c2O)c(O)c2ccccc2c1O` [4-(3-Methyl-1,4-dioxo-1,4-dihydro-naphthalen-2-yl)-N-(3-{3-[4-(3-methyl-1,4-dioxo-1,4-dihydro-naphthalen-2-yl)-butyrylamino]-propylamino}-propyl)-butyramide] gave an IC50 of 11 µM. `CN1CCN(CCCNC(=O)CC=Cc2c(CCCC(=O)NCCCN3CCN(C)CC3)c(O)c3cccc(O)c3c2O)CC1` [4-(5-Hydroxy-3-{3-[3-(4-methyl-piperazin-1-yl)-propylcarbamoyl]-propyl}-1,4-dioxo-1,4-dihydro-naphthalen-2-yl)-N-[3-(4-methyl-piperazin-1-yl)-propyl]-butyramide] showed an IC50 of 11 µM. With `Cc1c(C=CCC(=O)NCCCN2CCN(CCCNC(=O)CC=Cc3c(C)c(O)c4cccc(O)c4c3O)CC2)c(O)c2c(O)cccc2c1O` [4-(8-Hydroxy-3-methyl-1,4-dioxo-1,4-dihydro-naphthalen-2-yl)-N-[3-(4-{3-[4-(8-hydroxy-3-methyl-1,4-dioxo-1,4-dihydro-naphthalen-2-yl)-butyrylamino]-propyl}-piperazin-1-yl)-propyl]-butyramide] the IC50 was 2.3 µM. For `Cc1c(C=CCC(=O)O)c(O)c2c(O)cccc2c1O` [4-(8-Hydroxy-3-methyl-1,4-dioxo-1,4-dihydro-naphthalen-2-yl)-butyric acid], the IC50 was > 50 µM. `Cc1c(N=CCCN2CCN(C)CC2)c(O)c2c(O)cccc2c1O` [5-Hydroxy-2-methyl-3-[3-(4-methyl-piperazin-1-yl)-propylamino]-[1,4]naphthoquinone] was tested, and the IC50 was > 57 µM. `O=C(O)CCCC=Cc1c(CCCCCC(=O)O)c(O)c2ccccc2c1O` [6-[3-(5-Carboxy-pentyl)-1,4-dioxo-1,4-dihydro-naphthalen-2-yl]-hexanoic acid] was tested, and the IC50 was > 50 µM. For `Cc1c(CC=NC(=O)OC(C)(C)C)c(O)c2ccccc2c1O` [[2-(3-Methyl-1,4-dioxo-1,4-dihydro-naphthalen-2-yl)-ethyl]-carbamic acid tert-butyl ester], the IC50 was > 50 µM. For `Cc1c(CC=NC(=O)OC(C)(C)C)c(O)c2c(O)cccc2c1O` [[2-(8-Hydroxy-3-methyl-1,4-dioxo-1,4-dihydro-naphthalen-2-yl)-ethyl]-carbamic acid tert-butyl ester], the IC50 was > 25 µM. With `Cc1c(C=CCNC(=O)OC(C)(C)C)c(O)c2c(O)cccc2c1O` [[3-(8-Hydroxy-3-methyl-1,4-dioxo-1,4-dihydro-naphthalen-2-yl)-propyl]-carbamic acid tert-butyl ester] the IC50 was > 25 µM.
